Test results taken from ChEMBL document CHEMBL3603816, “Synthetic Small Molecules Derived from Natural Vitamin K Homologues that Induce Selective Neuronal Differentiation of Neuronal Progenitor Cells” (2015).
Activity calls are given as the source filed them. The rule behind the calls is not given here.

Key:
Neuronal progenitor cell [1] = test: Induction of neuronal differentiation in mouse neuronal progenitor cells assessed as expression of Gfap at 1 uM treated for every second day for 4 days by immunofluorescence staining method; format: functional
Outline: (§1)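 Neural stem/progenitor cells dissociated from embryonic day 14 mouse cerebrum. Cultured 24 h after seeding, then given 1 μM analogue every second day for 4 days. Immunofluorescence with Map2 (neurons, red) and Gfap (astrocytes, green), nuclei counterstained with DAPI. Imaged by confocal laser microscopy; the legend states staining after 48 h.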

Neuronal progenitor cell [2] = test: Induction of neuronal differentiation in mouse neuronal progenitor cells assessed as expression of Map2 at 1 uM treated for every second day for 4 days by immunofluorescence staining method; format: functional; outline: as §1
[3] = Induction of neuronal differentiation in mouse neuronal progenitor cells assessed as expression of Map2 at 1 uM treated for every second day for 4 days by real-time PCR method relative to control
Neuronal progenitor cell [4] = test: Induction of neuronal differentiation in mouse neuronal progenitor cells assessed as relative ratio of expression of Map2/Gfap mRNA at 1 uM treated for every second day for 4 days by RT-PCR analysis; format: functional
Outline: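 E14 mouse cerebral progenitor cells, cultured 24 h, then treated with 1.0 × 10−6 M compound or ethanol for 4 days. mRNA extracted; Map2, Gfap and β-actin levels quantitated by real-time PCR, and the Map2/Gfap ratio calculated. Means of three independent experiments ± SD. Dunnett's t-test versus EtOH.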

Row | Compound | Activity (Neuronal progenitor cell [1]) | Activity (Neuronal progenitor cell [2]) | fold change (FC) [3] | Activity (Neuronal progenitor cell [4])
1 | CC1=C(C/C=C(\C)CC/C=C(\C)Cc2cccc3ccccc23)C(=O)c2ccccc2C1=O | inactive | Active | 1.5 | –
2 | C/C(=C\CO)CC/C=C(\C)CC/C=C(\C)Cc1ccc2ccccc2c1 | inactive | Active | – | –
3 | CC(C)=CCC/C(C)=C/CC/C(C)=C/CC1=C(C)C(=O)c2ccccc2C1=O | – | – | – | Active
4 | CC1=C(C/C=C(\C)CC/C=C(\C)CC/C=C(\C)Cc2cccc3ccccc23)C(=O)c2ccccc2C1=O | inactive | Active | 1.5 | –
5 | C/C(=C\CO)CC/C=C(\C)CC/C=C(\C)Cc1ccc(-c2ccccc2)cc1 | inactive | Active | – | –
6 | C/C(=C\CO)CC/C=C(\C)Cc1ccc2ccccc2c1 | inactive | Active | – | –
7 | CC1=C(C/C=C(\C)CC/C=C(\C)Cc2ccc(-c3ccccc3)cc2)C(=O)c2ccccc2C1=O | inactive | Active | 1.5 | –
8 | C/C(=C\CO)CC/C=C(\C)CC/C=C(\C)Cc1cccc2ccccc12 | inactive | Active | – | –
9 | CC1=C(C/C=C(\C)CC/C=C(\C)Cc2ccccc2)C(=O)c2ccccc2C1=O | inactive | Active | 1.5 | –
10 | C/C(=C\CO)CC/C=C(\C)Cc1cccc2ccccc12 | inactive | Active | – | –
11 | C/C(=C\CO)CC/C=C(\C)Cc1ccc(-c2ccccc2)cc1 | inactive | Active | – | –
12 | C/C(=C\CO)CC/C=C(\C)CC/C=C(\C)Cc1ccccc1 | inactive | Active | – | –
13 | CC(C)=CCC/C(C)=C/CC1=C(C)C(=O)c2ccccc2C1=O | – | – | – | Active
14 | C/C(=C\CO)CC/C=C(\C)Cc1ccccc1 | inactive | Active | – | –
15 | CC1=C(C/C=C(\C)CC/C=C(\C)CC/C=C(\C)Cc2cccc(C)c2)C(=O)c2ccccc2C1=O | inactive | Active | 1.5 | Active
16 | CC1=C(C/C=C(\C)CC/C=C(\C)Cc2ccc3ccccc3c2)C(=O)c2ccccc2C1=O | inactive | inactive | 1.5 | –
17 | C/C(=C\CO)CC/C=C(\C)Cc1cccc(C)c1 | inactive | Active | – | –
18 | CC1=C(C/C=C(\C)CC/C=C(\C)CC/C=C(\C)Cc2ccccc2)C(=O)c2ccccc2C1=O | inactive | Active | 1.5 | –
19 | CC1=C(C/C=C(\C)CC/C=C(\C)Cc2cccc(C)c2)C(=O)c2ccccc2C1=O | inactive | Active | 1.5 | –
20 | CC1=C(C/C=C(\C)CC/C=C(\C)CC/C=C(\C)Cc2ccc(-c3ccccc3)cc2)C(=O)c2ccccc2C1=O | inactive | Active | 1.5 | –
21 | C/C(=C\CO)CC/C=C(\C)CC/C=C(\C)Cc1cccc(C)c1 | inactive | Active | – | –
22 | CC1=C(C/C=C(\C)CC/C=C(\C)CC/C=C(\C)Cc2ccc3ccccc3c2)C(=O)c2ccccc2C1=O | inactive | Active | 1.5 | –
